Experimental data as given in paper PMC2873839 (Bioorganic & medicinal chemistry, 2010).
Entries after “also recorded” stand apart in the source; their conditions may differ.

Test system: HeLa cells
Assay: Confocal microscopy of subcellular distribution / nuclear staining
Format: cell-based
Method in brief: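 HeLa grown in MEM alpha with 10% FBS at 37 °C, 5% CO2, seeded at 4000 cells/well on glass bottom, adhered overnight. Test compound 10–100 μM, 37 °C for 2–19 h, in complete or serum-free medium, then HBSS rinse. Confocal: 63x/1.4 oil objective, 1.1 μm optical slice, excitation 488 nm, emission 560+ nm. Dead cells excluded by morphology; percentage with nuclear staining scored.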

Row | Substance | subcellular distribution (40 μM, 2 h) | percentage of cells with additional nuclear staining (100 μM, 4 h, complete medium) | subcellular distribution (100 μM, 4 h, complete medium) | subcellular distribution (10 μM, 2 h) | subcellular distribution (10 μM, 19 h, complete medium)
1 | KKKK [Ru-KKKK] | only faint luminescence in the cytoplasm | 17% | brighter, punctate cytoplasmic staining; also recorded: punctate staining of the cytoplasm |  | 
2 | KSKKQK [Ru-KSKKQK] |  |  |  | only faint punctate luminescence in the cytoplasm and no nuclear staining | same result; also recorded: Punctate staining of the cytoplasm
3 | PKKKRKV [Ru-PKKKRKV] |  |  |  | only faint punctate luminescence in the cytoplasm and no nuclear staining | same result; also recorded: Punctate staining of the cytoplasm
